Assay outcomes as filed in PubChem BioAssay.
Yeast life ext – yeast lifespan extension; S. cerevisiae growth with nicotinamide, OD615; deaD strain in restrictive glucose medium; inhibition of the nicotinamide effect, % at 10 µM; actives 0.68% (n = 130,000); AID 775;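 active = inhibition above a set limit, placed 3 SD over the median of all compounds, cut at about 26% in these data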
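Material: Modified budding yeast, DeaD strain | Medium: Restrictive glucose medium | Probe or stimulus: 1.5 mM nicotinamide | Dosing: Single dose 10 µM compound, 0.25% DMSO | Times: 48 h at 30 °C | Technique: OD615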
Yeast growth inh – chemicals that inhibit yeast BB579 growth in restrictive medium (lifespan-shortening candidates) | S. cerevisiae BB579 growth, OD615, 48 h | inhibition, % at 10 µM | actives 0.51% (n = 140,000) | AID 804;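 active = inhibition above a set limit, 3 SD over the mean compound inhibition, cut at about 44% in these data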
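Assay system – yeast BB579 (DeaD) · Dosing – single compound dose of 10 µM, 0.25% DMSO final · Detection – OD615 turbidity measurement · Buffer or medium – CSMM-D restrictive synthetic medium containing dextrose (glucose) · Benchmarks – positive control amphotericin B 10 µg/mL · Incubation – 48 h exposure, 30 °C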
RAM network inh – yeast RAM network inhibition. S. cerevisiae dse1pr::URA3 reporter, 5-FOA growth OD615, 2 d; analog-sensitive cbk1-as2 kinase mutant strain. inhibition, % at 50 µM. actives 1.8% (n = 190,000);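 active = inhibition above a set limit, 3 SD over mean compound inhibition, cut at about 8.4% in these data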;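 note: inhibition rescues growth on 5-FOA so higher OD means more RAM inhibition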
Measles CPE – protection of cells from measles virus | actives 1.5% (n = 140,000) | Measles virus-infected cells, CPE protection, absorbance | protection (pct of control), % at 4 µM | AID 841; in the data active = protection mostly above about 24%, no sharp cut-off; inactive = mostly below about 26%
Phagocytosis inh – inhibitors of macrophage phagocytosis | J774A.1 macrophage IgG-bead phagocytosis, imaging | inhibition, % at 5 µM | actives 0.07% (n = 110,000);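 active = inhibition above the mean of the plate negative controls plus 5 SD, cut at about 13% in these data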;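 note: phagocytic index as fraction of beads internalized from green versus red external bead signal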
RAM efflux-def – RAM network inhibitors in efflux-deficient yeast; shares compounds with RAM network inh; S. cerevisiae efflux-deficient reporter strain, 5-FOA growth OD615, 2 days; max inhibition, %; 1,200 tested, under 10 active; AID 1305; call rule not given here
Hits are given with their value; . = inactive; / = no result given; + = active, no number. Rows were chosen to be rich in hits. Some 3.6% of all compounds tested hit in one or more screens of this group.

SMILES	Yeast life ext	Yeast growth inh	RAM network inh	Measles CPE	Phagocytosis inh	others
CCCCc1ccc(N=N/C(C(=O)Nc2ccccc2OC)=C(/C)O)cc1	.	.	20	.	.	RAM efflux-def=.
CCOC(=O)c1[nH]cnc1N=Nc1c(O)ccc2ccccc12	.	.	15	.	.	RAM efflux-def=.
CCCn1nc(Oc2nc(N(C)C)nc(N(C)C)n2)ccc1=O	/	/	.	/	/
CCOC(=O)CC1C(=O)NCCN1S(=O)(=O)c1ccccc1Cl (stereo not given)	.	.	.	.	/
O=C(Cc1ccc(Cl)cc1)Nc1ccccc1Sc1ccccc1	.	.	.	.	.
COc1cc(/C=N/Nc2ccc(Cl)cc2)ccc1OC(=O)c1cccs1	.	.	12	.	.	RAM efflux-def=.
Cn1nc(C(F)(F)F)c(/C=N/OC(=O)c2ccccc2Cl)c1SCc1ccccc1Cl	.	.	12.3	.	.	RAM efflux-def=.
COc1ccc(/C=C2\C(=O)ON=C2c2cccc([N+](=O)[O-])c2)cc1	/	/	.	/	/
O=C1NN(c2ccc(F)cc2)C(=O)/C1=C\c1cnn(-c2ccccc2)c1	/	/	.	/	/
Cc1ccc(NC(=O)COC(=O)CNC(=O)c2ccco2)cc1	/	/	.	/	/
O=C(Cn1cc(C(F)(F)F)cc(Cl)c1=O)NCCc1ccccc1	.	.	.	.	.
COCCCNC(=S)N1CCCN(c2nc3c(C)c(C)ccc3cc2C#N)CC1	/	/	16	/	/	RAM efflux-def=.
Cc1ccc(S(=O)(=O)N2CCC(=O)N(C(COCc3ccc(C(F)(F)F)cc3)C(C)C)CC2)cc1 (stereo not given)	.	.	12	.	/	RAM efflux-def=.
CN(C[C@@H](CC1CCCCC1)N(C[C@H](Cc1ccccc1)N(CCc1ccccc1)N=O)N=O)N=O	/	/	14	/	/	RAM efflux-def=.
CCCCOc1nc2ccccc2nc1C(C#N)C(=O)NC1CCCCC1 (stereo not given)	.	.	12	.	.	RAM efflux-def=.
Cc1cccc(C(=O)NC(=S)Nc2ccc(S(=O)(=O)N3CCN(C)CC3)cc2)c1	.	.	.	.	.
CCOC(=O)c1cc(-c2ccc(Cl)cc2)nc2c1c(=O)[nH]c(=O)n2CCOC	/	/	.	/	/
CCOC(=O)c1cc(NC(=O)Nc2ccc(Br)cc2)c(C)nc1C	/	/	.	/	/
Cc1cc(C)n(CCC(=O)Nc2cccc(F)c2)n1	/	/	.	/	/
N#C/C(=C\c1ccc[nH]1)Sc1nc2ccccc2s1	.	.	.	.	.
Clc1ccc(CSc2nnc(/C=C/c3ccccc3)o2)cc1	.	.	13	.	.	RAM efflux-def=.
O=C(O)CCCCCNS(=O)(=O)c1c(Cl)cccc1Cl	.	.	.	.	.
O=C(COC(=O)CNS(=O)(=O)c1c(Cl)cccc1Cl)Nc1cccnc1Cl	.	.	.	.	/
CCn1cc(/C=N\NC(=O)Cc2ccc([N+](=O)[O-])cc2)c(C)n1	.	.	.	.	.
CCCCNC(=S)NCCN1CCN(C(=S)NCCCC)CC1	/	/	.	/	/
SMILES	Yeast life ext	Yeast growth inh	RAM network inh	Measles CPE	Phagocytosis inh	others
Cc1ccc(NC(=O)c2cc(=O)n(Cc3ccccc3)c(=O)[nH]2)cc1C	/	/	.	/	/
N#CCCn1cc(C(=O)Nc2ccc(C(=O)O)cc2)c(-c2ccc([N+](=O)[O-])cc2)n1	/	/	8.8	/	/
CCOC(=O)CC(=O)CSc1nc(N)c(C#N)c(-c2ccc(Cl)cc2)c1C#N	.	.	13	.	.	RAM efflux-def=.
CC(=O)C1=C(O)C(=O)N(c2ccc(Br)cn2)C1c1ccc(F)cc1 (stereo not given)	/	/	.	/	/
CCOc1ccccc1NC(=O)C(OC(=O)c1ccc(CC)cc1)c1ccccc1 (stereo not given)	.	.	15	.	.	RAM efflux-def=.
COc1ccc(/C=N/n2c(C)cc(C)c(C(N)=O)c2=O)cc1	.	.	.	.	.
COc1cc2c(cc1NC(=O)C(C)N1CCN(S(=O)(=O)c3ccc(C)c(C)c3)CC1)oc1ccccc12 (stereo not given)	.	.	.	.	.
CCCn1c(=O)c(C(=O)NCc2ccc(OC)c(OC)c2)c(O)c2ccccc21	.	.	17.1	.	.	RAM efflux-def=.
CCCCNC(=O)C(C#N)c1nc2ccccc2nc1N1CCCC1 (stereo not given)	.	.	.	.	.
CN1CCN(C(=S)Nc2cc([N+](=O)[O-])ccc2Cl)CC1	45	.	.	.	.
CCN(CC)C(=O)NC1CCCCCCC1	/	/	.	/	/
CCC(C)N1C(=O)/C(=C/c2c(NCCCOC(C)C)nc3c(C)cccn3c2=O)SC1=S (stereo not given)	.	.	18.4	.	/	RAM efflux-def=.
CCOC(=O)Cc1csc(NC(=O)c2c(O)c3ccccc3n(CC(C)C)c2=O)n1	69.2	.	13.2	.	.	RAM efflux-def=.
Cc1nc([N+](=O)[O-])c(Br)n1CC(=O)c1ccccc1	.	.	.	.	.
C=CCn1cc(C(C)=O)c(=O)[nH]c1=O	/	/	.	/	/
CCC(C)c1ccc(NC(=S)NCc2cccnc2)cc1 (stereo not given)	.	.	.	.	.
Oc1ccc(Cl)cc1CNn1cnnc1	/	/	.	/	/
Cc1ccc2nc(-c3ccc(NC(=O)CSc4nccc(=O)[nH]4)cc3)sc2c1	/	/	11.5	/	/	RAM efflux-def=.
Cn1nc(C(F)(F)F)c(/C=N/OC(=O)c2ccccc2)c1SCc1ccc(Cl)cc1	.	.	12.1	.	.	RAM efflux-def=.
CCOc1ccc(/C=N/OCC(=O)Nc2cc(C)on2)cc1	.	.	.	.	.
O=C(CCC(=O)OCCCC(F)(F)C(F)(F)F)Nc1ccc(Cl)cc1Cl	.	.	29	.	.	RAM efflux-def=.
COc1ccc(CN(C#N)c2nc(SC)nc(N(C)C)n2)cc1	.	.	11	.	.
CCC(C)COC(=O)C(C#N)c1nc2ccccc2nc1N1CCCCC1 (stereo not given)	.	.	18	.	.	RAM efflux-def=.
CCc1cc2c(=O)c(-c3ccc4c(c3)OCCO4)coc2cc1OC(=O)c1ccco1	.	.	.	.	.
CCOC(=O)c1c(NS(=O)(=O)c2ccc(Br)cc2)sc2c1CCC2	/	.	9.8	.	/
SMILES	Yeast life ext	Yeast growth inh	RAM network inh	Measles CPE	Phagocytosis inh	others
CCC(=O)NNC(=O)c1c(O)c2ccccc2[nH]c1=O	/	/	.	/	/
CCCC(=O)Nc1sc2c(c1C(=O)OCC)CC(C)(C)OC2	/	/	.	/	/
CC(=O)Nc1ccc(S(=O)(=O)Nc2nc3ccccc3nc2-n2ccc(=NC(=O)c3ccc(F)cc3)cc2)cc1	/	/	12.4	/	/	RAM efflux-def=.
Cc1cccc(COCC(Cc2ccccc2)N2CCN(C(=O)c3ccc(C(F)(F)F)cc3)CCC2=O)c1 (stereo not given)	.	.	13	.	/	RAM efflux-def=.
CCOC(=O)c1nn(-c2ccc(C)cc2)c(C)c1C(C)=O	.	.	.	.	.
c1ccc(-c2nnc(SCCC3OCCCO3)o2)cc1	.	.	.	.	/
